# Measured values as given in ChEMBL document CHEMBL1126644, “Structure-activity relationships in the trans-hexahydroindolo[4,3-ab]phenanthridine ("benzergoline") series. 2. Resolution, absolute configuration, and dopaminergic activity of the selective D1 agonist CY 208-243 and its implication for an "extended rotamer-based dopamine receptor model"” (1993).
# Columns and labels:
# Rattus norvegicus [1] = organism: Rattus norvegicus; assay: In vitro potency in rat striatal slices by electrically evoked acetylcholine release; format: functional
# Bos taurus = organism: Bos taurus; assay: In vitro percent maximal stimulation relative to dopamine (125 uM) in bovine retina; format: functional
# Method in brief: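 Bovine retina adenylate cyclase stimulation, expressed as a percentage of the maximal effect produced by 125 μM dopamine.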
# [2] = In vitro potency against adenylate cyclase in bovine retina; format: tissue-based
# Method in brief: (§1)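 Dopamine-sensitive adenylate cyclase assay on bovine retina tissue. Values are means of two to six independent experiments, each run in triplicate.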
# Rattus norvegicus [3] = organism: Rattus norvegicus; assay: Tested in vitro for percent maximal inhibition in rat striatal slices (% of control) expressed as change of S2/S1 versus control at 1 uM
# [4] = Compound was evaluated for in vitro potency against adenylate cyclase in bovine retina; format: tissue-based; method in brief: as §1
# Rattus norvegicus [5] = organism: Rattus norvegicus; assay: Tested in vitro for percent maximal inhibition in rat striatal slices (% of control) expressed as change of S2/S1 versus control at 1 uM; remark: listed apart in the source
smiles,measurement,setting,value
CN1CCC[C@@H]2c3cccc4[nH]cc(c34)C[C@H]21,pD2,Rattus norvegicus [1],7.5
same,Relative to DA,Bos taurus,24%
same,pD2,[2],5.2
same,inhibition at 1 µM,Rattus norvegicus [3],30%
CN1Cc2ccccc2[C@@H]2c3cccc4[nH]cc(c34)C[C@H]21 (stereo in doubt; (+)-1),Relative to DA,Bos taurus,0%
CN1Cc2ccccc2[C@@H]2c3cccc4[nH]cc(c34)C[C@H]21 (stereo in doubt) [listing 1 of 2 here],Relative to DA,Bos taurus,68%
CN1CCc2cccc3c2[C@H]1Cc1ccc(O)c(O)c1-3 [APOMORPHINE],pD2,Rattus norvegicus [1],7.5
same,Relative to DA,Bos taurus,38%
same,pD2,[2],6.2
same,inhibition at 1 µM,Rattus norvegicus [3],85%
CN1Cc2ccccc2[C@@H]2c3cccc4[nH]cc(c34)C[C@H]21 (racemic) [listing 1 of 2 here],pD2,[2],6.1
CN1CCC[C@@H]2Cc3c(O)cccc3C[C@H]21,pD2,Rattus norvegicus [1],7.3
same,Relative to DA,Bos taurus,14%
same,pD2,[2],6.15
same,inhibition at 1 µM,Rattus norvegicus [3],62%
CN1Cc2ccccc2[C@@H]2c3cccc4[nH]cc(c34)C[C@H]21 (stereo in doubt) [listing 2 of 2 here],pD2,[4],6.9
Oc1cc2c(cc1O)C(c1ccccc1)CNCC2 (centres undefined) [SKF-38393],Relative to DA,Bos taurus,58%
same,pD2,[2],6.6
same,inhibition at 1 µM,Rattus norvegicus [3],0%
CN1Cc2ccccc2[C@@H]2c3cccc4[nH]cc(c34)C[C@H]21 (racemic) [listing 2 of 2 here],Relative to DA,Bos taurus,57%
same,inhibition at 1 µM,Rattus norvegicus [5],0%
Oc1ccc([C@@H]2CNCc3ccccc32)cc1O,Relative to DA,Bos taurus,86%
same,pD2,[2],6
same,inhibition at 1 µM,Rattus norvegicus [3],0%
